Compounds with a hit are over-represented: about 3.2% of the library has one in this group of screens.
Cneo AK release: Cryptococcus neoformans cell lysis inducers, primary screen, AK release luminescence, single concentration; C. neoformans lysis, adenylate kinase release luminescence, 4 h; normalised: neutral wells 0, clomiphene wells 100; lysis activity, % at 15 µM; actives 0.2% (n = 360,000); AID 651654, 2012;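 active = mean lysis activity across replicates of at least 80%, whatever share of replicates individually reach that level; inactive = mean lysis activity below 80%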
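Assay system: C. neoformans cells. Amount: yeast cell density of 5 × 10^6 cells/mL. Technique: AK luminescence. Buffer or medium: YPD. Times: static 4 h at 37 °C with compound, 1 h detection. Dosing: single-point compound dose. Read-out: lysis from increased AK signal.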
rRNA inh HTS: reduced GFP signal of wild-type E. coli, primary screen, bacterial rRNA inhibitor project, GFP/RFP fluorescence, OD600, single point; E. coli WT GFP vs humanized-ribosome RFP mutants, 24 h; active compounds read low; DMSO median 0, no signal -100; actives 1.6% (n = 350,000); AID 720706, 2013; GFP signal change (wild-type ribosome), % (test concentration not listed);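 active = significant combined selectivity score with lowered wild-type GFP, culture density cut under 30%, mutant RFP and density less affected; inactive = any of these conditions unmet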
S100A4 MyoIIA: inhibitors of S100A4-myosin IIA peptide binding, primary screen, biochemical, fluorescence polarization, TAMRA-MyoIIA peptide. Protein S100-A4 (Homo sapiens), P26447. inhibition, % at 10.7 µM. actives 0.14% (n = 360,000);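 active = mean inhibition of at least 70% across replicates, with every replicate also reaching that level; inconclusive = mean inhibition reaches 70% but some replicates fall short; inactive = mean inhibition below 70%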
Target sequence (P26447 whole entry, looked up): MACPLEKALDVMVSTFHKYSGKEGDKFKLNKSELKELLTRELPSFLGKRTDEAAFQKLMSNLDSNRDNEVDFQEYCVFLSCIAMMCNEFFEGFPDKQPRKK
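assay system = human S100A4 monomer with TAMRA-labelled myosin IIA peptide | also added = labelled myosin peptide probe, 5 nM | incubation = 5 min between mix addition and reading | control set = DMSO and TFP controls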
MLL AF4-AF9 inh: inhibitors of AF4 peptide binding to AF9, primary screen, biochemical, AlphaScreen, biotin-AF4 peptide, FLAG-AF9, single point | Protein AF-9 (Homo sapiens), P42568 | inhibition, % at 10 µM | actives 0.47% (n = 350,000) | AID 651704, 2012;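 active = every replicate reaching a set inhibition limit, whatever the replicate mean, cut at about 25% in these data; inconclusive = mean inhibition reaches that limit but some replicates miss it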;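 note: 0% = plate neutral control median and 100% = total signal loss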
Target sequence (P42568 whole entry, looked up): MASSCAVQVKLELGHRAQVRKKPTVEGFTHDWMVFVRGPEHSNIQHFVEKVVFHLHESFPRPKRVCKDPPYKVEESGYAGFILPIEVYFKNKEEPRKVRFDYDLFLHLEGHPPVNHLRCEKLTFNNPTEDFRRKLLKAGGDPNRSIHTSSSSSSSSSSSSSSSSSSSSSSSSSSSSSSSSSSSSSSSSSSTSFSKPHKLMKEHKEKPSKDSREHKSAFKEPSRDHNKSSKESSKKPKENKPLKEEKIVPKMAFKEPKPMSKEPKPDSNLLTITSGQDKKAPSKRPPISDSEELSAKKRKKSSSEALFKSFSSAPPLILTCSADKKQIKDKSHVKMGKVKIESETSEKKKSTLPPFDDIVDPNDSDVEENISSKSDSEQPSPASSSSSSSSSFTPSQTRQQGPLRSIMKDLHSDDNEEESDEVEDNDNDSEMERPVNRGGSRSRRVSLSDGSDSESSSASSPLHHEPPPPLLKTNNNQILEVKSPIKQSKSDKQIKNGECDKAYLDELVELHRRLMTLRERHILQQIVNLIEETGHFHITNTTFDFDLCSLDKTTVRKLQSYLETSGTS
DENV2 CPE: inhibitors of DENV2 cytopathic effect, primary screen, cell-based, plate reader, single concentration. AID 651640, 2012. CPE inhibition, % at 9.99 µM. actives 1.7% (n = 350,000). DENV2-infected cells, cytopathic effect rescue; in the data active = CPE inhibition above about 20%, passing the limit was not always enough; inconclusive = no clear call, values can overlap the other calls; tested in BHK-21 cells;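 note: 0% = median of neutral control wells and 100% = median of positive control wells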
PfHsp90 yeast 2: growth inhibition of PfHsp90-expressing yeast, primary screen, antimalarial PfHsp90 inhibitor project, S. cerevisiae, BacTiter-Glo luminescence, single point, set 2. BacTiter-Glo ATP, 48 h; yeast lacking PDR1 and PDR3 efflux regulators. inhibition, % at 9.4 µM. actives 0.32% (n = 310,000);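 active = every replicate shows inhibition above about 80%, whatever the replicate mean, limit read from the data; inconclusive = mean inhibition reaches the set limit but some replicate falls short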;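 note: 0% = DMSO neutral controls and 100% = 20 µM radicicol positive controls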
* hit, by the source's call; ? = inconclusive; · = not tested or not shown.

SMILES	Cneo AK release	rRNA inh HTS	S100A4 MyoIIA	MLL AF4-AF9 inh	DENV2 CPE	PfHsp90 yeast 2
COc1cc2cc(CCOC(=O)CCCC(=O)O)oc(=O)c2cc1OC	1	3	-3	0	-7	23
COc1ccc(N2C(=O)C3C4C=CC(c5ccccc5)(C3C2=O)C2C(=O)N(c3ccc(OC)cc3)C(=O)C42)cc1 (configuration not stated)	·	14	6	-1	·	15
COc1ccc2c3c([nH]c2c1)[C@H](CO)N(Cc1ccccc1F)CC31CN(C(=O)C2CCCC2)C1	·	-6	1	0	24*	·
COCC(=O)N1CC(=O)N2[C@H](CO)[C@H](c3ccc(C#Cc4cccc(OC)c4)cc3)[C@@H]2C1	·	1	-12	-1	40*	·
COc1cccc(-c2ccc3c(c2)[C@H]2[C@H](CCN2S(=O)(=O)c2cn(C)cn2)[C@@H](CO)N3)c1	18	-3	-4	0	98*	·
CCn1nc(C(=O)Nc2cccc(S(=O)(=O)N3CCCC3)c2)c2ccccc2c1=O	1	-27*	-2	3	-10	17
COc1ccc(CNC(=O)Cn2nc(C(F)(F)F)c(Br)c2C)cc1	1	5	1	-2	-1	-13
CCC(=O)N(CCC(c1ccco1)C(C)C)Cc1ccccc1 (configuration not stated)	1	-39*	3	0	1	11
COc1cc(/C=N/Nc2cccc3cccnc23)cc(OC)c1O	·	-26*	-2	1	·	3
C[C@H]1CN([C@@H](C)CO)C(=O)c2c(c3ccccc3n2C)-c2ccccc2CO[C@@H]1CN(C)C(=O)CCN(C)C	-2	2	9	-3	-4	·
COc1ccc(S(=O)(=O)Nc2ccc3c(c2)C(=O)N([C@H](C)CO)C[C@@H](C)[C@@H](CN(C)C(=O)NC(C)C)O3)cc1	·	4	·	·	·	·
C[C@@H]1CN([C@@H](C)CO)C(=O)c2cc(C#CC3CCCC3)cnc2O[C@H]1CN(C)Cc1ccncc1	14	-3	20	8	4	·
CN1CCN(c2ccccc2NC(=O)c2ccc(N3CCCCC3)c([N+](=O)[O-])c2)CC1	1	-30	-2	27*	0	·
Cc1ccc(C(=O)C2CCN(CC(=O)Nc3nc(C)cs3)CC2)cc1	-3	-22*	2	7	3	-11
O=C(N[C@H]1CC[C@@H](CCNC(=O)C2CCCCC2)O[C@@H]1CO)c1ccncc1	-1	3	4	2	24*	·
CCn1c(SCc2cccc(F)c2)nc2c(c1=O)SCC2	-3	-35*	-4	9	2	-5
CO[C@H]1CN(C)C(=O)c2cc(NC(=O)c3cccc(F)c3)ccc2OC[C@@H](C)N(C(C)=O)C[C@H]1C	·	1	·	·	·	·
COc1ccc(S(=O)(=O)Nc2ccc3c(c2)C(=O)N([C@H](C)CO)C[C@H](C)[C@@H](CN(C)C)O3)cc1	-3	1	0	-3	69*	·
C[C@H]1CCCCO[C@H](CN(C)C(=O)C2CCCCC2)[C@@H](C)CN([C@@H](C)CO)C(=O)c2cc(NC(=O)Nc3ccc(C(F)(F)F)cc3)ccc2O1	-1	2	-7	0	?	·
COc1cc(/C=C(\NC(C)=O)C(=O)Nc2ccccc2C)ccc1OC(C)=O	-4	3	-8	4	21*	0
Cc1cccc(S(=O)(=O)N2CC[C@@H]3[C@@H](CO)Nc4ccc(C#Cc5ccc(F)cc5)cc4[C@@H]32)c1	52	-3	1	0	-6	·
Cn1nc(C(=O)NNc2c(F)c(F)cc(F)c2F)c2ccccc2c1=O	0	-21*	-4	-1	-7	18
CCS(=O)(=O)N1CCCCN2[C@H](C1)[C@@H](c1ccc(-c3ccc(C#N)cc3)cc1)[C@@H]2CO	91*	-2	-1	2	41*	·
COc1ccc(S(=O)(=O)N(C)C[C@H]2OCCCC[C@H](C)Oc3ccc(NC(=O)c4ccncc4)cc3C(=O)N([C@H](C)CO)C[C@H]2C)cc1	-1	1	-19	-1	18	·
CCNC(=O)c1cc2c(c(-c3cccc(-c4ccncc4)c3)n1)[C@@H](CCO)N(S(=O)(=O)CC)C2	·	-5	24	0	51*	·
SMILES	Cneo AK release	rRNA inh HTS	S100A4 MyoIIA	MLL AF4-AF9 inh	DENV2 CPE	PfHsp90 yeast 2
C/C=C/c1ccc2c(c1)O[C@H](CN(C)Cc1cccc(F)c1)[C@H](C)CN([C@@H](C)CO)S2(=O)=O	-11	-31	-3	11	9	·
COc1cc(NC(=O)c2ccccc2)c(OC)cc1Cl	4	·	·	·	·	16
CCC(=O)Nc1ccc2c(c1)OC[C@H](C)N(C(=O)c1ccc(F)cc1)C[C@H](C)[C@@H](OC)CN(C)C2=O	·	3	-19	-1	-2	·
C[C@H]1CN([C@@H](C)CO)C(=O)c2cccc(NS(=O)(=O)c3ccc(F)cc3)c2O[C@H]1CN(C)Cc1ccc(Oc2ccccc2)cc1	·	2	·	·	·	·
CCN(CC)CCNC(=O)c1[nH]c2ccc(OCc3ccccc3)cc2c1C	·	-18	3	25*	-6	-7
C[C@@H]1CCCCO[C@H](CN(C)Cc2ccncc2)[C@@H](C)CN([C@H](C)CO)C(=O)c2cc(NC(=O)Nc3ccccc3)ccc2O1	0	-4	7	-16	-1	·
O=C(NC(=S)NNC(=O)c1cnccn1)c1ccc(F)cc1	·	-30	-4	-2	-2	-65
Nc1ccc(C(=O)Nc2ccc3nc(-c4ccncc4)[nH]c3c2)cc1	·	-33*	-4	-1	-3	-11
COc1ccc(C[C@H]2CCn3cc(nn3)COCCNC2=O)cc1	·	2	·	·	·	·
O=C(C[C@H]1CC[C@H](NS(=O)(=O)c2cccc(F)c2)[C@H](CO)O1)N1CCCCC1	-5	2	-8	-3	2	·

Screens from PubChem.
